≈ marks a conversion by molar mass, not a printed value.
Key:
Staphylococcus aureus [1] = experiment: Toxicity in fluoroquinolone-resistant Staphylococcus aureus 1199B expressing NorA at 100 ug/ml after 24 hrs by microdilution method; format: organism-based
Method in brief: (§1)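 Single-point screen at 100 μg/mL of compound alone in MH broth microdilution, 10^6 CFU/mL, 24 h at 37 °C. Growth is read at 620 nm and visually, giving percent growth inhibition. Compounds inhibiting more than 90% then go to MIC determination. Duplicates.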

Staphylococcus aureus [2] = experiment: Toxicity in Staphylococcus aureus ATCC 25923 at 100 ug/ml after 24 hrs by microdilution method; format: organism-based; method in brief: as §1
[3] = molecular target: T1, Quinolone resistance protein NorA (Staphylococcus aureus) (UniProt P0A0J7); experiment: Inhibition of NorA in fluoroquinolone-resistant Staphylococcus aureus 1199B assessed as potentiation of 4 ug/ml of ciprofloxacin MIC at 100 ug/ml after 24 hrs by microdilution method
T1 sequence (whole entry): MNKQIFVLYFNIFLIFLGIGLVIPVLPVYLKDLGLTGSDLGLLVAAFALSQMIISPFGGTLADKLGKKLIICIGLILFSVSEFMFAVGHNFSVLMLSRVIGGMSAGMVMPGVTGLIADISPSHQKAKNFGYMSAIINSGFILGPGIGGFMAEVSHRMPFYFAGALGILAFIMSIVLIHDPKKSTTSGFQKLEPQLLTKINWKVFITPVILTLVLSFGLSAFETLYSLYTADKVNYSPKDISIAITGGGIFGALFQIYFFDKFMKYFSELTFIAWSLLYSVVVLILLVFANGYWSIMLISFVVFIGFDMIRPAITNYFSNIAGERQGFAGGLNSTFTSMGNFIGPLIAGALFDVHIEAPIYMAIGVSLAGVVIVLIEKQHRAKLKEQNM
Method in brief: (§2)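 Combination with ciprofloxacin 4 μg/mL (MIC/4) against SA-1199B in MH broth microdilution, 10^6 CFU/mL, 24 h at 37 °C, read at 620 nm and visually. Compounds are first screened at 100 μg/mL; actives are 2-fold serially diluted. MMC4 is the lowest inhibitor concentration giving antibacterial activity with subinhibitory ciprofloxacin. Duplicates.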

[4] = Cytotoxicity against human KB cells assessed growth inhibition at 10 uM after 72 hrs by MTS assay; format: cell-based; conditions: read-out: GI
Method in brief: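 KB cells (from NCI) grown in DMEM with 10% FCS, penicillin-streptomycin, fungizone and glutamine, 37 °C, 5% CO2; compounds in DMSO added 24 h after plating (1% DMSO final, controls same). 72 h exposure, then MTS 3 h at 37 °C, absorbance at 490 nm; inhibition = (1 − OD490 treated/OD490 control)×100, triplicate experiments.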

Staphylococcus aureus [5] = experiment: Toxicity in Staphylococcus aureus ATCC 25923 after 24 hrs by microdilution method; format: organism-based
Method in brief: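 Mueller–Hinton broth microdilution; inoculum from frozen culture grown 18 h at 37 °C, 10^6 CFU/mL per well. Compounds (10 mg/mL DMSO stock) in 2-fold serial dilutions, highest 128 mg/L, first screened at 100 μg/mL. MIC = complete growth inhibition after 24 h at 37 °C, read at 620 nm and visually; duplicate; ampicillin control.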

Staphylococcus aureus [6] = experiment: Toxicity in fluoroquinolone-resistant Staphylococcus aureus 1199B expressing NorA after 24 hrs by microdilution method; format: organism-based; conditions: in vitro
Method in brief: (§3)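 Broth microdilution in Mueller–Hinton broth, 10^6 CFU/mL per well from an 18 h 37 °C culture. Compounds come from 10 mg/mL DMSO stocks as 2-fold serial dilutions, top 128 mg/L. Plates run 24 h at 37 °C and are read at 620 nm and visually. MIC is the lowest concentration with complete growth inhibition. Duplicates; 2-fold variance accepted.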

[7] = tested on: Staphylococcus aureus subsp. aureus RN4220; experiment: Inhibition of MsrA in macrolide-resistant Staphylococcus aureus RN4220 harboring pUL5054 assessed as potentiation of 4 ug/ml of […] erythromycin MIC after 24 hrs by microdilution method (reference value: […] ug/ml)
Staphylococcus aureus [8] = experiment: Antibacterial activity against Staphylococcus aureus ATCC 25923 after 24 hrs by microdilution method; format: functional; conditions: ATCC 25923, 24 h; method in brief: as §3
[9] = molecular target: T1, Quinolone resistance protein NorA (Staphylococcus aureus); experiment: Inhibition of NorA in fluoroquinolone-resistant Staphylococcus aureus 1199B assessed as potentiation of 4 ug/ml of ciprofloxacin MIC at 1 ug/ml after 24 hrs by microdilution method; method in brief: as §2

| SMILES | growth inhibition (GI) (Staphylococcus aureus [1]) [%] | growth inhibition (GI) (Staphylococcus aureus [2]) [%] | Activity [3] [µg/mL] | inhibition at 72 h, 10 µM [4] [%] | MIC (Staphylococcus aureus [5]) | MIC (Staphylococcus aureus [6]) [µg/mL] | Activity [7] [µg/mL] | MIC (Staphylococcus aureus [8]) [µg/mL] | fold change (FC) [9] |
| --- | --- | --- | --- | --- | --- | --- | --- | --- | --- |
| Cn1nccc1B1OC(C)(C)C(C)(C)O1 | < 90 | < 90 | 8 | 0 | >= 64 ug ml-1 |  |  |  |  |
| O=Cc1ccc(B(O)O)cc1Cl |  |  | 4 | 100 | >= 64 ug ml-1 | 32 (≈ 174 µM) | 32 |  |  |
| OB(O)c1cccnc1F | < 90 | < 90 | 8 | 4 | >= 64 ug ml-1 |  |  |  |  |
| CC(C)(O)C(C)(C)OB(OC(C)(C)C(C)(C)O)c1ccnc(F)c1 | < 90 | < 90 | 2 | 0 | >= 64 ug ml-1 |  |  |  |  |
| OB(O)c1ccc(OCc2ccccc2)cc1 |  |  | 0.5 | 6 |  | > 128 |  |  |  |
| OB(O)c1ccc(Br)nc1 | < 90 | < 90 | 8 | 1 | >= 64 ug ml-1 |  |  |  |  |
| CC1(C)S[C@@H]2[C@H](NC(=O)[C@H](N)c3ccccc3)C(=O)N2[C@H]1C(=O)O [AMPICILLIN] |  |  |  |  | >= 64 ug ml-1 |  |  | 0.25 (≈ 0.715 µM) |  |
| Cc1cc(B(O)O)ccc1Cl |  |  | 2 | 0 |  | > 128 |  |  |  |
| OB(O)c1ccc(Cl)nc1 | < 90 | < 90 | 8 | 1 | >= 64 ug ml-1 |  |  |  |  |
| CSc1ccc(B(O)O)cn1 | < 90 | < 90 | 8 | 0 | >= 64 ug ml-1 |  |  |  |  |
| Cc1cc(B(O)O)cnc1Cl |  | < 90 | 4 | 0 | >= 64 ug ml-1 | > 128 |  |  |  |
| OB(O)c1cc(Br)cnc1F |  | < 90 | 128 |  | >= 64 ug ml-1 | > 128 |  |  |  |
| OB(O)c1ccc2ccccc2c1 |  |  | 4 | 3 |  | > 128 |  |  |  |
| OB(O)c1cc(Cl)cnc1Cl |  | < 90 | 16 |  | >= 64 ug ml-1 | > 128 |  |  |  |
| OB(O)c1ccc(Cl)cc1 |  |  | 1 | 0 |  | 64 (≈ 409 µM) |  |  |  |
| OB(O)c1ccc(Br)cc1 |  |  | 2 | 0 |  | > 128 |  |  |  |
| OB(O)c1ccc(Oc2ccc(Cl)nc2)nc1 | < 90 | < 90 | 4 | 0 | >= 64 ug ml-1 |  |  |  |  |
| CC(=O)OCc1ccc(B(OC(C)(C)C(C)(C)O)OC(C)(C)C(C)(C)O)cc1 | < 90 | < 90 | 4 | 6 | >= 64 ug ml-1 |  |  |  |  |
| O=Cc1ccc(B(O)O)cc1C(F)(F)F |  |  | 16 | 100 | >= 64 ug ml-1 | 32 (≈ 147 µM) | 32 |  |  |
| O=C(O)c1cn(C2CC2)c2cc(N3CCNCC3)c(F)cc2c1=O [CIPROFLOXACIN] |  |  |  |  | >= 64 ug ml-1 |  |  | 0.5 (≈ 1.51 µM) |  |
| CCOc1ccc(B(O)O)cn1 | < 90 | < 90 | 4 | 0 | >= 64 ug ml-1 |  |  |  |  |
| OB(O)c1ccsc1 | < 90 | < 90 | 8 | 0 | >= 64 ug ml-1 |  |  |  |  |

| SMILES | growth inhibition (GI) (Staphylococcus aureus [1]) [%] | growth inhibition (GI) (Staphylococcus aureus [2]) [%] | Activity [3] [µg/mL] | inhibition at 72 h, 10 µM [4] [%] | MIC (Staphylococcus aureus [5]) | MIC (Staphylococcus aureus [6]) [µg/mL] | Activity [7] [µg/mL] | MIC (Staphylococcus aureus [8]) [µg/mL] | fold change (FC) [9] |
| --- | --- | --- | --- | --- | --- | --- | --- | --- | --- |
| OB(O)c1cncc(Oc2cccnc2)c1 |  |  | 16 |  | >= 64 ug ml-1 | > 128 |  |  |  |
| CC(C)(O)C(C)(C)OB(OC(C)(C)C(C)(C)O)c1ccc(Br)nc1 | < 90 | < 90 | 8 | 0 | >= 64 ug ml-1 |  |  |  |  |
| O=Cc1ccccc1Br |  |  | > 128 |  | >= 64 ug ml-1 | > 128 |  |  |  |
| O=C(O)c1cccnc1 [NIACIN] |  |  | > 128 |  | >= 64 ug ml-1 | > 128 |  |  |  |
| OB(O)c1cnc2ccccc2c1 | < 90 | < 90 | 4 | 0 | >= 64 ug ml-1 |  |  |  |  |
| Oc1cnc2ccccc2c1 |  |  | > 128 |  | >= 64 ug ml-1 | > 128 |  |  |  |
| O=Cc1ccc(OCc2ccccc2)nc1 |  |  | 32 |  | >= 64 ug ml-1 | > 128 |  |  |  |
| CC(C)(O)C(C)(C)OB(OC(C)(C)C(C)(C)O)c1cc(Br)cnc1F |  | < 90 | 64 |  | >= 64 ug ml-1 | 128 (≈ 305 µM) |  |  |  |
| OB(O)c1ccccc1Oc1ccccc1 |  |  | 32 | 10 |  | 32 (≈ 150 µM) | 32 |  |  |
| OB(O)c1ccc(Oc2cncc(Cl)c2)nc1 | < 90 | < 90 | 8 | 0 | >= 64 ug ml-1 |  |  |  |  |
| Cc1cc(O)cnc1Cl |  |  | > 128 |  | >= 64 ug ml-1 | > 128 |  |  |  |
| Oc1ccc2ccccc2c1 [BETANAPHTHOL] |  |  | 64 |  | >= 64 ug ml-1 | > 128 |  |  |  |
| CC(C)(O)C(C)(C)OB(OC(C)(C)C(C)(C)O)c1cc(Cl)cnc1Cl |  | < 90 | > 128 |  | >= 64 ug ml-1 | 128 (≈ 326 µM) |  |  |  |
| Cc1cc(C(=O)O)cnc1Cl |  |  | > 128 |  | >= 64 ug ml-1 | > 128 |  |  |  |
| Oc1cccnc1 |  |  | > 128 |  | >= 64 ug ml-1 | > 128 |  |  |  |
| CC(C)(O)C(C)(C)OB(OC(C)(C)C(C)(C)O)c1cncc(Cl)c1 |  |  | > 128 |  | >= 64 ug ml-1 | 128 (≈ 358 µM) |  |  |  |
| CC(=O)n1ncc2c(B3OC(C)(C)C(C)(C)O3)cccc21 | < 90 | < 90 | 8 | 0 | >= 64 ug ml-1 |  |  |  |  |
| COc1ccc(B(O)O)cn1 | < 90 | < 90 | 4 | 0 | >= 64 ug ml-1 |  |  |  |  |
| Oc1ccc(Br)nc1 |  |  | > 128 |  | >= 64 ug ml-1 | > 128 |  |  |  |
| Cc1c(B(O)O)ccc2ccccc12 | < 90 | < 90 | 8 | 0 | >= 64 ug ml-1 |  |  |  |  |
| Oc1ccccc1 [PHENOL] |  |  | > 128 |  | >= 64 ug ml-1 | > 128 |  |  |  |
| OB(O)c1ccc(OCc2ccccc2)nc1 | < 90 | < 90 | 1 | 2 | >= 64 ug ml-1 |  |  |  | 4 |

From ChEMBL document CHEMBL3232989, “First identification of boronic species as novel potential inhibitors of the Staphylococcus aureus NorA efflux pump” (J Med Chem, 2014)
